The results in this text go back to ChEMBL document CHEMBL1154362, “Lead optimization and structure-based design of potent and bioavailable deoxycytidine kinase inhibitors” (Bioorg Med Chem Lett, 2009).

The source made the active and inactive calls. The calls are words filed in the database; no cut-off is given here.

The target of series [1] is T1, Deoxycytidine kinase (Homo sapiens, UniProt P27707). The series is described as follows: Inhibition of human deoxycytidine kinase by lysate filter binding assay.
Target sequence in this assay (P27707 whole entry): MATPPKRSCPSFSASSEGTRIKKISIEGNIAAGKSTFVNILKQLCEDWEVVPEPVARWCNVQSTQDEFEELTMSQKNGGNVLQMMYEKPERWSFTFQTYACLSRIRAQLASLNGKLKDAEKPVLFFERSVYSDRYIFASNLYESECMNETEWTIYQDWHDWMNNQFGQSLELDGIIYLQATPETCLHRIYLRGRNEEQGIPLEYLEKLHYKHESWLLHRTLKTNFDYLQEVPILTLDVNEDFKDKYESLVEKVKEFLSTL
The nature of series [2]: AUC ((0 to infinity)) in mouse at 10 mg/kg, po. The format is ADME, organism-based. More on the design: time infinity, dose 10 mg/kg, route oral. The settings on record: plasma. The method, boiled down: (§1)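 Mouse PK: single doses of 10 mpk po and 1 mpk iv, with blood sampled to measure compound levels. Clearance and volume came from the iv dose. AUC to infinity, Cmax and other parameters came from the po dosing data.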

A short description of series [3]: Cmax in mouse at 10 mg/kg, po. It is filed as ADME, organism-based. Also noted: dose 10 mg/kg, route oral. Conditions: in vivo. The essentials:
as §1

The nature of series [4]: Half life in mouse at 10 mg/kg, po. The format is ADME, organism-based. Also noted: dose 10 mg/kg, route oral. The settings on record: in vivo. The essentials: as §1
A short description of series [5]: Tmax in mouse at 10 mg/kg, po. It is filed as ADME, organism-based. More on the design: dose 10 mg/kg, route oral. Conditions: in vivo. The essentials:
as §1

Series [6] in a line: Bioavailability in mouse at 10 mg/kg, po. The format is ADME, organism-based. Conditions: in vivo. The essentials:
as §1

A short description of series [7]: Terminal volume of distribution in mouse at 1 mg/kg, iv. It is filed as ADME, organism-based. Also noted: dose 1 mg/kg, route intravenous. The settings on record: in vivo, read-out: Vz. The method, boiled down: as §1
Series [8] can be described thus: Clearance in mouse at 1 mg/kg, iv. It is filed as ADME, organism-based. Also noted: dose 1 mg/kg, route intravenous. The settings on record: in vivo. The essentials:
as §1

For another series, the system named is Liver microsomes. The series is described as follows: Stability in human liver microsomes. It is filed as ADME, Microsome. For orientation: Liver microsomes are a subcellular fraction often used to study metabolism.
A short description of series [9]: Stability in mouse liver microsomes. The format is ADME, Microsome.
In series [10] the target is Deoxycytidine kinase (Mus musculus, UniProt P43346). The series can be described thus: Inhibition of deoxycytidine kinase in anti CD3 and anti CD28 -stimulated mouse T cells assessed as reduction in [3H]deoxycitidine incorporation. The format is cell-based, T-cell.
For series [11], the target named is T1, Deoxycytidine kinase. The series is described as follows: Inhibition of deoxycytidine kinase in anti CD3 and anti CD28 -stimulated human T cells assessed as reduction in [3H]deoxycitidine incorporation. It is filed as cell-based, T-cell.
Target sequence in this assay (P27707 whole entry): as above
Series [12] concerns the target T1, Deoxycytidine kinase. The series is described as follows: Inhibition of deoxycytidine kinase in anti CD3 and anti CD28 -stimulated human T cells assessed as reduction in deoxythymidine incorporation. The format is cell-based. Conditions: T-cell.
Target sequence in this assay (P27707 whole entry, looked up): as the sequence (P27707 whole entry) above
The target in series [13] is Deoxycytidine kinase (Mus musculus) (UniProt P43346). The series is described as follows: Inhibition of deoxycytidine kinase in anti CD3 and anti CD28 -stimulated mouse T cells assessed as reduction in deoxythymidine incorporation. The format is cell-based. The settings on record: T-cell.
In series [14] the test system is Mus musculus. The series can be described thus: Inhibition of deoxycytidine kinase in anti CD3 -stimulated mouse assessed as reduction in [3H]deoxycytidine incorporation at 100 mg/kg, po treated 1 day before, day 0 and day 1 after anti CD3 challenge measured on day 2. The format is functional, organism-based. More on the design: dose 100 mg/kg. The essentials: (§2)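 In vivo mouse dCK inhibition. Compound was given by oral gavage on day -1, day 0 and day 1. Anti-CD3 (0.5 µg/g body wt) was given ip on day 0, after the second dose. […] (100 µCi/animal) was given ip on day 1. Spleens were harvested on day 2 and dissociated into single-cell suspensions normalized to 30 mg/ml by spleen weight. Aliquots were filtered onto glass fibre and counted by liquid scintillation. n = 6-8 mice per group; controls were vehicle and no anti-CD3.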

Series [15] deals with Mus musculus. The series is described as follows: Inhibition of deoxycytidine kinase in anti CD3 -stimulated po dosed mouse assessed as reduction in [3H]deoxycytidine incorporation treated 1 day before, day 0 and day 1 after anti CD3 challenge measured on day 2. It is filed as functional, organism-based. The essentials:
as §2

Chain of Deoxycytidine kinase (Mus musculus) (P43346 whole entry, looked up): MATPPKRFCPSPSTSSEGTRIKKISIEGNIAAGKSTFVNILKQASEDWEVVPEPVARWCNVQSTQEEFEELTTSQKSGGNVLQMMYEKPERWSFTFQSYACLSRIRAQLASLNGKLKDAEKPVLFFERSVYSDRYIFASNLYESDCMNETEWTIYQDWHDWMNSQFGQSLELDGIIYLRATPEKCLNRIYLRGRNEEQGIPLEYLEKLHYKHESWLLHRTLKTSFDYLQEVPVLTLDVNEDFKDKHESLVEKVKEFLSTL
Chain of Deoxycytidine kinase (Mus musculus, UniProt P43346) (P43346 whole entry): as the sequence (P43346 whole entry, looked up) above

Take `Nc1nc(=O)n([C@H]2CC[C@H](NS(=O)(=O)c3ccccc3)C2)cc1F`: the IC50 (in general, the point on the concentration scale where inhibition reaches its midpoint) on Deoxycytidine kinase [1] came out at 3600 nM.

At Deoxycytidine kinase [1], `Cc1cc(Cl)ccc1-c1cccc(C(=O)N[C@H]2CC[C@H](n3cc(F)c(N)nc3=O)C2)c1` returned an IC50 of 21 nM. Also, the AUC(0-inf) (usually total exposure, with the tail of the curve extrapolated) in [2] is 10.8 µM·h. In addition, in series [3], the highest level (Cmax) was 10.1 µM. Further, in series [4], the half-life – broadly, how long it takes for the measured level to halve – was 1.3 h. The Tmax (as a rule, the time from dosing to the highest level) in series [5] stood at 0.3 h. Further, in series [6], the bioavailability (as a rule, the share of a dose that reaches the circulation, judged against a reference dose that is usually intravenous) came out at 58%. Moreover, the Vd in [7] is 1.6 L/kg. The clearance (in general, a measure of how efficiently the substance is removed, as volume per time) in series [8] worked out at 20 mL/min/kg.

`Nc1nc(=O)n([C@H]2CC[C@H](NS(=O)(=O)c3ccc(Br)cc3)C2)cc1F` returned an IC50 at Deoxycytidine kinase [1] of 2700 nM.

The compound `COc1ccc(-c2cccc(S(=O)(=O)N[C@H]3CC[C@H](n4cc(F)c(N)nc4=O)C3)c2)cc1` returned an IC50 at Deoxycytidine kinase [1] of 64 nM. Moreover, the AUC(0-inf) in series [2] was 0.6 µM·h. Further, the highest level in series [3] (Cmax) was 0.3 µM. In series [4], this compound showed a half-life of 1.2 h. For the same compound, the Tmax in series [5] was determined as 0.8 h. Besides, in [6], the bioavailability is 9%. Further, the Vd in [7] came out at 4.4 L/kg. Further, the clearance in series [8] amounted to 63 mL/min/kg.

For `Nc1nc(=O)n([C@H]2CC[C@H](NC(=O)c3cccc(-c4cccc(Cl)c4)c3)C2)cc1F`, the IC50 at Deoxycytidine kinase [1] was 23 nM.

With `Nc1nc(=O)n([C@H]2CC[C@H](NS(=O)(=O)c3ccc([N+](=O)[O-])cc3)C2)cc1F`, on Deoxycytidine kinase [1], the IC50 amounted to 3200 nM.

`NC(=O)c1ccc(-c2cccc(S(=O)(=O)N[C@H]3CC[C@H](n4cc(F)c(N)nc4=O)C3)c2)cc1`: the IC50 on Deoxycytidine kinase [1] came out at 89 nM.

Consider `Nc1nc(=O)n([C@H]2CC[C@H](NS(=O)(=O)c3cccc(-c4ccccc4)c3)C2)cc1F`, for which the IC50 on Deoxycytidine kinase [1] turned out to be 120 nM.

In turn, `Nc1nc(=O)n([C@H]2CC[C@H](NS(=O)(=O)c3cccc(-c4ccc(C(=O)O)cc4)c3)C2)cc1F` showed an IC50 on Deoxycytidine kinase [1] of 15300 nM.

Compound `Nc1nc(=O)n([C@H]2CC[C@H](NS(=O)(=O)c3cccc(-c4ccc(Cl)cc4Cl)c3)C2)cc1F` displayed an IC50 at Deoxycytidine kinase [1] of 21 nM.

On to `Nc1nc(=O)n([C@H]2CC[C@H](NC(=O)c3cccc(-c4ccc(Cl)cc4)c3)C2)cc1F`, for which the IC50 at Deoxycytidine kinase [1] was found to be 42 nM. In [2], the AUC(0-inf) amounted to 15.8 µM·h. In addition, in series [3], the Cmax (in general, the maximum level reached in the sampled fluid or tissue) is 16.2 µM. The compound also gave a half-life in series [4] of 0.8 h. Further, the Tmax in [5] came out at 0.3 h. The bioavailability in series [6] amounted to 12%. Also, in series [7], the Vd turned out to be 0.2 L/kg. The compound further had a clearance in [8] of 3 mL/min/kg.

For the compound `N#Cc1ccc(-c2cccc(S(=O)(=O)N[C@H]3CC[C@H](n4cc(F)c(N)nc4=O)C3)c2)cc1`, at Deoxycytidine kinase [1], the IC50 was 49 nM.

For the compound `Nc1nc(=O)n([C@H]2CC[C@H](NS(=O)(=O)c3cccc(-c4ccc(Cl)cc4)c3)C2)cc1F`, the IC50 on Deoxycytidine kinase [1] was 51 nM. The AUC(0-inf) in series [2] was found to be 5.2 µM·h. For the same compound, the concentration in [3] peaked (Cmax) at 1 µM. Moreover, the half-life in series [4] was 2.1 h. In addition, the Tmax in series [5] was determined as 2 h. In [7], the Vd came to 16 L/kg. Further, the clearance in series [8] came to 140 mL/min/kg.

As to `COc1ccc(-c2cccc(C(=O)N[C@H]3CC[C@H](n4cc(F)c(N)nc4=O)C3)c2)cc1`, on Deoxycytidine kinase [1], the IC50 came out at 30 nM. The compound further came in with an AUC(0-inf) in [2] of 3.8 µM·h. This compound also showed a Cmax in series [3] of 3.4 µM. The compound also showed a half-life in series [4] of 1.6 h. Moreover, in series [5], the Tmax was 0.3 h. In series [6], this compound yielded a bioavailability of 17%. Moreover, the Vd in [7] was 1.3 L/kg. Further, in series [8], the clearance amounted to 18 mL/min/kg.

On to `Nc1nc(=O)n([C@H]2CC[C@H](NS(=O)(=O)c3cccc(-c4ccccc4Cl)c3)C2)cc1F`, for which, on Deoxycytidine kinase [1], the concentration for half-maximal inhibition (IC50) turned out to be 45 nM.

`Cc1cc(Cl)ccc1-c1cccc(S(=O)(=O)N[C@H]2CC[C@H](n3cc(F)c(N)nc3=O)C2)c1` returned an IC50 at Deoxycytidine kinase [1] of 21 nM. Also, the AUC(0-inf) in [2] was determined as 2.3 µM·h. Also, the peak level in series [3] (Cmax) was 1.5 µM. Moreover, in [4], the half-life is 1.6 h. In addition, the Tmax in [5] was 0.3 h. Also, in series [6], the bioavailability was found to be 15%. Besides, in series [7], the Vd came out at 3 L/kg. Further, the clearance in [8] stood at 23 mL/min/kg.

Turning to `Nc1nc(=O)n([C@H]2CC[C@H](NC(=O)c3cccc(-c4ccccc4)c3)C2)cc1F`, the IC50 on Deoxycytidine kinase [1] is 260 nM.

Consider `CS(=O)(=O)c1ccc(-c2cccc(S(=O)(=O)N[C@H]3CC[C@H](n4cc(F)c(N)nc4=O)C3)c2)cc1`, for which the IC50 at Deoxycytidine kinase [1] was 63 nM.

`Cc1ccc(-c2cccc(S(=O)(=O)N[C@H]3CC[C@H](n4cc(F)c(N)nc4=O)C3)c2)cc1` registered an IC50 on Deoxycytidine kinase [1] of 110 nM.

In the case of `Nc1nc(=O)n([C@H]2CC[C@H](NS(=O)(=O)c3cccc(-c4cccc(Cl)c4)c3)C2)cc1F`, at Deoxycytidine kinase [1], the IC50 came to 79 nM.

With `Nc1nc(=O)n([C@H]2CC[C@H](NS(=O)(=O)c3ccc(-c4ccccc4)cc3)C2)cc1F`, on Deoxycytidine kinase [1], the IC50 turned out to be 350 nM.

As to `Nc1nc(=O)n([C@H]2CC[C@H](NC(=O)c3cc(-c4cc5ccccc5s4)ccn3)C2)cc1F`, the IC50 on Deoxycytidine kinase [1] turned out to be 1.7 nM. Further, the AUC(0-inf) in series [2] was found to be 22 µM·h. The same compound came in with a Cmax in [3] of 7.4 µM. In addition, in series [4], the half-life was 1.5 h. Also, the Tmax in series [5] is 0.6 h. Further, the bioavailability in series [6] was 42%. In addition, the Vd in series [7] was found to be 0.8 L/kg. In [8], this compound returned a clearance of 7 mL/min/kg. The Stability result (in the series on Liver microsomes; in series [9]) was “Stable” each time. Besides, the EC50 (as a rule, the concentration that produces a half-maximal response) on Deoxycytidine kinase [10] stood at 17 nM; at Deoxycytidine kinase [11], 90 nM. For the same compound, the result (on Deoxycytidine kinase [12]; in [13]) was inactive. The result in the series with Mus musculus [14] was Active. The Activity result in the series on Mus musculus [15] was “Dose-dependent effect”.

Compound `Nc1nc(=O)n([C@H]2CC[C@H](NS(=O)(=O)c3cccc(Br)c3)C2)cc1F` showed an IC50 on Deoxycytidine kinase [1] of 1900 nM.
